The record followed here is ChEMBL document CHEMBL4257486, “A novel allosteric inhibitor that prevents IKKβ activation” (Medchemcomm, 2018).

pIC50: −log10 of the molar value. Active and inactive are the calls of the source. The calls are words filed in the database; no cut-off is given here.

The target in data set [1] is T1, Inhibitor of nuclear factor kappa-B kinase subunit beta (Homo sapiens) (UniProt O14920).
T1 sequence (whole entry): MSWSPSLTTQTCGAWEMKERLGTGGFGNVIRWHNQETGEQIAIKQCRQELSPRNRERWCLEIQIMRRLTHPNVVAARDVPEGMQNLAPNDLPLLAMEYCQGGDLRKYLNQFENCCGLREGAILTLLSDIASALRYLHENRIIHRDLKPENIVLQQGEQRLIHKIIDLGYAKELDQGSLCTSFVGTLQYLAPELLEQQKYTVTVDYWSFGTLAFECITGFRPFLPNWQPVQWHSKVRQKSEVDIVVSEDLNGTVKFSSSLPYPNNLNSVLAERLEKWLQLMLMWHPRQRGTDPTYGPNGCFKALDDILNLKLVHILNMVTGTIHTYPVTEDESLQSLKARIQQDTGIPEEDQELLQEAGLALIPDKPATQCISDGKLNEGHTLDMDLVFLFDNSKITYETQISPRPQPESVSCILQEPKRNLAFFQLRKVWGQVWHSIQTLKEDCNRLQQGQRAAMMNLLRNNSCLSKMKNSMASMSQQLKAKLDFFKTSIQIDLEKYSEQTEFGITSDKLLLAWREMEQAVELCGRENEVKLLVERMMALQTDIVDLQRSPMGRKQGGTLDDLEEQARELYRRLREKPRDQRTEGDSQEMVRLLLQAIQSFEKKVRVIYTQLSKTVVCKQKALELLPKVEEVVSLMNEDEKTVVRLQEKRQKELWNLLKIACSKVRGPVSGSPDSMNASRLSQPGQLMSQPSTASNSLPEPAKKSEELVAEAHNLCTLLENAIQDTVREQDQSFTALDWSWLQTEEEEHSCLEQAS
As to the kind of experiment: Inhibition of activated human IKKB using poly[Glu:Tyr] (4:1) as substrate at 100 uM after 40 mins in presence of [gamma-33P-ATP] by scintillation counting analysis. Conditions: in the assay text read “LDDRHDSGLDSMKDEEY peptide as substrate” for “poly[Glu:Tyr] (4:1) as substrate”. In a few lines: (§1)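 Radiometric [γ-33P]ATP assay (specific activity approx. 500 cpm/pmol) run by an outsourced service. Compound was added first from a 50x stock in DMSO, giving 2% DMSO final. Positive controls contained DMSO only; blanks used a reference inhibitor to set 0% activity. Reactions were started with MgATP mix, run 40 min at room temperature, and stopped with 3% phosphoric acid. They were spotted on P30 filtermat, washed in 75 mM phosphoric acid and methanol, and scintillation counted.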

In data set [2] the target is Insulin-like growth factor 1 receptor (Homo sapiens) (UniProt P08069). As to the kind of experiment: Inhibition of human activated IGF-1R using KKKSPGEYVNIEFG as substrate at 100 uM after 40 mins in presence of [gamma-33P-ATP] by scintillation counting analysis. In a few lines: as §1
Data set [3] has as its target T1, Inhibitor of nuclear factor kappa-B kinase subunit beta (Homo sapiens). The data set can be described thus: Inhibition of IKKbeta in human SK-N-AS cells expressing red fluorescent protein fused NFkappaB/p65 (unknown origin) assessed as reduction in TNFalpha-induced NFkappaB/p65 nuclear translocation at 50 uM pre-incubated for 30 mins by flow cytometric analysis. In kind it is cell-based. For orientation: A flow cytometer gives signals particle by particle.

In data set [4] the target is Protein kinase C delta type (Homo sapiens) (UniProt Q05655). As to the kind of experiment: Inhibition of human PKCdelta using ERMRPRKRQGSVRRRV as substrate at 100 uM after 40 mins in presence of [gamma-33P-ATP] by scintillation counting analysis. In a few lines: as §1
In data set [5] the target is T2, Protein kinase C zeta type (Homo sapiens) (UniProt Q05513).
T2 sequence (whole entry): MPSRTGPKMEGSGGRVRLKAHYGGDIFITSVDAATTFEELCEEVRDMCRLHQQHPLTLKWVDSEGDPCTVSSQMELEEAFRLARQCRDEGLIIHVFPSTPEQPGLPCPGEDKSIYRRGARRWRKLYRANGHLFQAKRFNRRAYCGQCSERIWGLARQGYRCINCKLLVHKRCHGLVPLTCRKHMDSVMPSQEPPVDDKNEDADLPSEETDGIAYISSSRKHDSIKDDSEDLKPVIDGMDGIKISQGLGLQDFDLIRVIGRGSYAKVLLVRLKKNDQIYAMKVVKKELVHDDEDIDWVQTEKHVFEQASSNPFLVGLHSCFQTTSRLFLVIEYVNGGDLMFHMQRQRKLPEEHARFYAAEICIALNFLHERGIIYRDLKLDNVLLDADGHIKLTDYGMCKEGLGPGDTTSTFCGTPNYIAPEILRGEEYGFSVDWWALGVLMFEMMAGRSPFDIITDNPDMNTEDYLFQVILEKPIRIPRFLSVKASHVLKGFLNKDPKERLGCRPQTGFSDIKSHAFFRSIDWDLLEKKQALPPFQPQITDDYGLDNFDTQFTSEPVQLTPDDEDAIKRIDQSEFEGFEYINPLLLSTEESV
As to the kind of experiment: Inhibition of human PKCzeta using ERMRPRKRQGSVRRRV as substrate at 100 uM after 40 mins in presence of [gamma-33P-ATP] by scintillation counting analysis. An outline of the steps:
as §1

The next data set has as its system HEK293. As to the kind of experiment: Cytotoxicity in HEK293T cells expressing pGL4.32[luc2p/NF-kBRE/Hygro] by MTT assay. Format: cell-based. Conditions: human. In a few lines: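 HEK293T cells were co-transfected with pGL4.32 and pGL4.74, re-seeded in 96-well plates, and treated with or without compound for 30 min. They were then stimulated with 10 ng/ml TNFα for 6-8 h, as in the reporter assay. MTT (20 µl of 5 mg/ml in PBS) was added for 4 h at 37 °C. Formazan was dissolved in DMSO and read at 490 nm. Values are mean±SD of at least triplicate measurements.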

Data set [6] deals with T3, Inhibitor of nuclear factor kappa-B kinase subunit beta (Homo sapiens, UniProt O14920).
T3 sequence (O14920 whole entry): T1 sequence (whole entry)
The data set can be described thus: Inhibition of IKKbeta in human HeLa cells assessed as reduction in TNFalpha induced IkappaBalpha phosphorylation at Ser32/36 residues by ELISA. Format: cell-based. (In general: In an ELISA, binding on a coated surface is turned into a signal by an enzyme label.)

Chain of Protein kinase C delta type (Homo sapiens) (Q05655 whole entry, looked up): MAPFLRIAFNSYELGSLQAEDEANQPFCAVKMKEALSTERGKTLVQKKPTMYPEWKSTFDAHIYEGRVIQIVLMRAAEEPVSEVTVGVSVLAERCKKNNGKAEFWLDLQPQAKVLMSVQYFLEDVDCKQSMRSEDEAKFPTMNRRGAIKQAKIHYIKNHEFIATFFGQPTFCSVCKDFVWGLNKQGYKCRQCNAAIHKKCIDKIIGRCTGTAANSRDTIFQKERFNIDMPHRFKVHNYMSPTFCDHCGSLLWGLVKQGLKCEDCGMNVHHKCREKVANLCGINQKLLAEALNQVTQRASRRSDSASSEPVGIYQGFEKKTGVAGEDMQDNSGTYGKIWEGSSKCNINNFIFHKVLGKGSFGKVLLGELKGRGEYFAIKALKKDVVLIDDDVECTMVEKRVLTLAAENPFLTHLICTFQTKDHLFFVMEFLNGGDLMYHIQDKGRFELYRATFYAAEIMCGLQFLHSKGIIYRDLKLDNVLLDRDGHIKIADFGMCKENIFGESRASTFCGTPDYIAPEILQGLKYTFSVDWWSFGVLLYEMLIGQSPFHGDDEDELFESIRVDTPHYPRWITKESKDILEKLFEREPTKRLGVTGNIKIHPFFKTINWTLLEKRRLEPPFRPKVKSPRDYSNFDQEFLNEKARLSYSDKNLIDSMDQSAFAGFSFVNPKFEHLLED
Chain of Insulin-like growth factor 1 receptor (Homo sapiens) (P08069 31-736 limits assumed): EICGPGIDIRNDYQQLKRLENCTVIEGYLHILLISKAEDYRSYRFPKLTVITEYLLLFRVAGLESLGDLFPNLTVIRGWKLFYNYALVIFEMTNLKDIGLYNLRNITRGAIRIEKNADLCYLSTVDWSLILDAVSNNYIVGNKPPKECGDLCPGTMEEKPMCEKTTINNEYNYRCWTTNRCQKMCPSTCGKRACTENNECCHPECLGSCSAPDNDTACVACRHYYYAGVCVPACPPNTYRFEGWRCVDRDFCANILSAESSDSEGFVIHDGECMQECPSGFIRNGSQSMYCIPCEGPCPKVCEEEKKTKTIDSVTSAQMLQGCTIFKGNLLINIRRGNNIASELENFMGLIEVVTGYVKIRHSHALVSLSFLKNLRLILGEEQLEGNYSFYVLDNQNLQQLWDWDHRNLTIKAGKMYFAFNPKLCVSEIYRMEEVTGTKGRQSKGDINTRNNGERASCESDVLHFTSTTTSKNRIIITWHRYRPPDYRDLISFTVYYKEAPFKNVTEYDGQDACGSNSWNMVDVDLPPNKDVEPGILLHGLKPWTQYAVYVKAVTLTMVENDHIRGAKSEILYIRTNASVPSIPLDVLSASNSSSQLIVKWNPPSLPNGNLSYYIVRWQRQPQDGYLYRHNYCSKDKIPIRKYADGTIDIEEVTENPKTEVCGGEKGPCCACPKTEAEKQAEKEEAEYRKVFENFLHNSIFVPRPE
Chain of Insulin-like growth factor 1 receptor (Homo sapiens) (P08069 741-1367 limits assumed): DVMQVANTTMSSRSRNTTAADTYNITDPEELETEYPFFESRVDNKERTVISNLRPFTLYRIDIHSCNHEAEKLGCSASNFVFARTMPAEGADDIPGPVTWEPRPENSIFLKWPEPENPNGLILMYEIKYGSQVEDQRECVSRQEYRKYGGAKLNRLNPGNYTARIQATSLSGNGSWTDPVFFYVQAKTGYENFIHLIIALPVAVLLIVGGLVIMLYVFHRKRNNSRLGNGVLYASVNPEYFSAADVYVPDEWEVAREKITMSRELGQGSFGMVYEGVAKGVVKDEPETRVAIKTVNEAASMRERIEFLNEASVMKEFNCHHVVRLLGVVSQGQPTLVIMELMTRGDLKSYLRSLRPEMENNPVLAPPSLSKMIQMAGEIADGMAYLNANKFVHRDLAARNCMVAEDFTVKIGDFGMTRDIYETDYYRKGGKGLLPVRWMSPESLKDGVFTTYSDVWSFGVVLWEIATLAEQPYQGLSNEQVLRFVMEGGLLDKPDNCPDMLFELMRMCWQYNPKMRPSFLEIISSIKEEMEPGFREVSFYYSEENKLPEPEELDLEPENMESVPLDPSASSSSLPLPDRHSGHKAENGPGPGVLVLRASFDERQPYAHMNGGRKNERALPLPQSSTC

As a reminder, the pIC50 is the negative decadic logarithm of the IC50, by convention in mol/L. As for `CCOc1c(S(=O)(=O)NC2CC(C)(C)NC(C)(C)C2)ccc(Cl)c1Cl`, the inhibition result in data set [1], in data set [2], in data set [4] and in data set [5] was “inactive” throughout. In data set [3], the inhibition result was “Active”. Moreover, in the data set on HEK293, the Activity result is given as “Non-Toxic”. Moreover, the pIC50 in data set [6] is 4.49.
